Series [1] concerns Mycobacterium tuberculosis. Put plainly: Antimycobacterial activity against INH/RIF/rifabutine/STM resistant Mycobacterium tuberculosis 9449/2006 after 14 days. The format is functional. The note with it: 9449/2006, 336 h. In a few lines:
(§1)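 MIC against four MDR-TB strains and one XDR-TB strain, each inoculated at 10^-3 dilution, using the same broth method as for drug-susceptible M. tuberculosis. Concentrations tested were 1000 down to 1 µM in twofold-type steps (1000, 500, 250, 125, 62.5, 32, 16, 8, 4, 2, 1 µM). MIC is the lowest concentration with complete growth inhibition.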

The test system of series [2] is Mycobacterium tuberculosis. As to the kind of experiment: Antimycobacterial activity against INH/RIF/rifabutine/STM resistant Mycobacterium tuberculosis 9449/2006 after 21 days. The format is functional. The following applies: 9449/2006, 504 h. The method, boiled down: as §1
Series [3] relates to Mycobacterium tuberculosis. Put plainly: Antimycobacterial activity against INH/RIF/rifabutine/STM/EMB/clofazimine resistant Mycobacterium tuberculosis Praha 1 after 14 days. The format is functional. The note with it: Praha 1, 336 h. In a few lines: as §1
Series [4] deals with Mycobacterium tuberculosis. Put plainly: Antimycobacterial activity against INH/RIF/rifabutine/STM/EMB/clofazimine resistant Mycobacterium tuberculosis Praha 1 after 21 days. The format is functional. The note with it: Praha 1, 504 h. The method, boiled down:
as §1

The subject of series [5] is Mycobacterium tuberculosis. As to the kind of experiment: Antimycobacterial activity against INH/RIF/rifabutine/STM/EMB/OFX/clofazimine resistant Mycobacterium tuberculosis Praha 4 after 14 days. The format is functional. The note with it: Praha 4, 336 h. In a few lines: as §1
The subject of series [6] is Mycobacterium tuberculosis. Put plainly: Antimycobacterial activity against INH/RIF/rifabutine/STM/EMB/OFX/clofazimine resistant Mycobacterium tuberculosis Praha 4 after 21 days. The format is functional. The following applies: Praha 4, 504 h. The method, boiled down:
as §1

For series [7], the system named is Mycobacterium tuberculosis. Put plainly: Antimycobacterial activity against INH/RIF/rifabutine/STM/EMB resistant Mycobacterium tuberculosis 234/2005 after 14 days. The format is functional. The following applies: 234/2005, 336 h. In a few lines: as §1
For series [8], the system named is Mycobacterium tuberculosis. As to the kind of experiment: Antimycobacterial activity against INH/RIF/rifabutine/STM/EMB resistant Mycobacterium tuberculosis 234/2005 after 21 days. It is filed as functional. The following applies: 234/2005, 504 h. In a few lines:
as §1

The test system of series [9] is Mycobacterium tuberculosis. Put plainly: Antimycobacterial activity against INH/RIF/rifabutine/STM/EMB/OFX/gentamicin/amikacin resistant Mycobacterium tuberculosis Praha 131 after 14 days. The note with it: Praha 131, 336 h. It is filed as functional. The method, boiled down:
as §1

For series [10], the system named is Mycobacterium tuberculosis. Put plainly: Antimycobacterial activity against INH/RIF/rifabutine/STM/EMB/OFX/gentamicin/amikacin resistant Mycobacterium tuberculosis Praha 131 after 21 days. The format is functional. The following applies: Praha 131, 504 h. In a few lines:
as §1

The nature of series [11]: Selectivity index, ratio of IC50 for human HepG2 cells to MIC for INH/RIF/rifabutine/STM resistant Mycobacterium tuberculosis 9449/2006. The following applies: read-out: Selectivity Index. The format is toxicity. In a few lines:
(§2)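 SI is calculated as HepG2 IC50 divided by MIC. HepG2 cells (passage 2-4) were grown in EMEM with 10% FBS, L-glutamine and non-essential amino acids. Compounds in DMSO were tested in triplicate at eight concentrations, and viability was read by MTS tetrazolium reduction. 10% DMSO served as the 0% viability control.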

Series [12] can be described thus: Selectivity index, ratio of IC50 for human HepG2 cells to MIC for INH/RIF/rifabutine/STM/EMB/clofazimine resistant Mycobacterium tuberculosis Praha 1. It is filed as toxicity. The following applies: read-out: Selectivity Index. The method, boiled down: as §2
The nature of series [13]: Selectivity index, ratio of IC50 for human HepG2 cells to MIC for INH/RIF/rifabutine/STM/EMB/OFX/clofazimine resistant Mycobacterium tuberculosis Praha 4. The following applies: read-out: Selectivity Index. It is filed as toxicity. The method, boiled down:
as §2

A short description of series [14]: Selectivity index, ratio of IC50 for human HepG2 cells to MIC for INH/RIF/rifabutine/STM/EMB resistant Mycobacterium tuberculosis 234/2005. The format is toxicity. The note with it: read-out: Selectivity Index. In a few lines: as §2
A short description of series [15]: Selectivity index, ratio of IC50 for human HepG2 cells to MIC for INH/RIF/rifabutine/STM/EMB/OFX/gentamicin/amikacin resistant Mycobacterium tuberculosis Praha 131. The format is toxicity. The note with it: read-out: Selectivity Index. In a few lines: as §2
The nature of series [16]: Selectivity ratio of MIC for INH/RIF/rifabutine/STM resistant Mycobacterium tuberculosis 9449/2006 to MIC for Mycobacterium tuberculosis H37Rv. It is filed as functional.
Series [17] is described as follows: Selectivity ratio of MIC for INH/RIF/rifabutine/STM/EMB/clofazimine resistant Mycobacterium tuberculosis Praha 1 to MIC for Mycobacterium tuberculosis H37Rv. It is filed as functional.
Series [18] in a line: Selectivity ratio of MIC for INH/RIF/rifabutine/STM/EMB/OFX/clofazimine resistant Mycobacterium tuberculosis Praha 4 to MIC for Mycobacterium tuberculosis H37Rv. The format is functional.
Series [19] can be described thus: Selectivity ratio of MIC for INH/RIF/rifabutine/STM/EMB resistant Mycobacterium tuberculosis 234/2005 to MIC for Mycobacterium tuberculosis H37Rv. The format is functional.
Series [20] can be described thus: Selectivity ratio of MIC for INH/RIF/rifabutine/STM/EMB/OFX/gentamicin/amikacin resistant Mycobacterium tuberculosis Praha 131 to MIC for Mycobacterium tuberculosis H37Rv. It is filed as functional.

≈ marks a conversion by molar mass, not a printed value.

For `CCCNC(=O)NNC(=O)c1ccncc1`, the MIC in series [1], in series [2], in series [3], in [4], in series [5] and in series [6] was 16 µM (≈ 3.56 µg/mL) throughout. Moreover, the MIC in series [7], in series [8], in series [9] and in [10] was 16 µM (≈ 3.56 µg/mL) in each case. Moreover, the selectivity ratio in series [11], in series [12], in series [13], in series [14] and in series [15] was > 312 in each case. In addition, the Ratio in [16], in [17], in series [18], in [19] and in [20] was < 125 in each case.
With `CCCCCCCCCCCCNc1nnc(-c2ccncc2)o1`, the MIC turned out to be 4 µM (≈ 1.32 µg/mL) in series [1]; 4 µM (≈ 1.32 µg/mL) in series [2]; 4 µM (≈ 1.32 µg/mL) in [3]; 8 µM (≈ 2.64 µg/mL) in [4]; 4 µM (≈ 1.32 µg/mL) in series [5]; 8 µM (≈ 2.64 µg/mL) in series [6]. In addition, the MIC in series [7] was 4 µM (≈ 1.32 µg/mL); in series [8], 8 µM (≈ 2.64 µg/mL); in [9] it was 4 µM (≈ 1.32 µg/mL); in [10] it was 8 µM (≈ 2.64 µg/mL). In addition, the selectivity ratio in series [11] was > 6.25; in series [12], > 6.25; in series [13] it was > 6.25; in series [14], > 6.25; in series [15], > 12.5.
As for `CCNC(=O)NNC(=O)c1ccncc1`, the MIC in series [1], in [2], in series [3], in series [4], in series [5] and in series [6] was 125 µM (≈ 26 µg/mL) each time. In addition, the MIC in series [7], in series [8], in [9] and in [10] was 125 µM (≈ 26 µg/mL) each time. Moreover, the selectivity ratio in series [11], in [12], in [13], in [14] and in series [15] was > 32 throughout.
As for `CNC(=O)NNC(=O)c1ccncc1`, the MIC in series [1], in series [2], in series [3], in [4], in [5] and in series [6] was 62.5 µM (≈ 12.1 µg/mL) in each case. In addition, the MIC was 62.5 µM (≈ 12.1 µg/mL) in series [7], 62.5 µM (≈ 12.1 µg/mL) in [8], 32 µM (≈ 6.21 µg/mL) in series [9] and 62.5 µM (≈ 12.1 µg/mL) in [10]. The selectivity ratio in series [11], in [12], in [13], in series [14] and in series [15] was > 80 in each case. Also, the Ratio in series [16], in series [17], in series [18], in series [19] and in [20] was < 125 each time.
